{"source": "paper PMC6636858", "about": "(European journal of medicinal chemistry, 2019)", "key": {"[1]": {"molecular_target": "T1, Cathepsin B (CatB, human liver) (Homo sapiens, UniProt P07858)", "assay": "CatB inhibition constants / Km, fluorogenic substrate Z-Arg-Arg-AMC", "format": "biochemical"}, "[2]": {"molecular_target": "T2, Cathepsin L (Cat L, human liver) (Homo sapiens, UniProt P07711)", "T2 sequence (P07711 114-288 limits assumed)": "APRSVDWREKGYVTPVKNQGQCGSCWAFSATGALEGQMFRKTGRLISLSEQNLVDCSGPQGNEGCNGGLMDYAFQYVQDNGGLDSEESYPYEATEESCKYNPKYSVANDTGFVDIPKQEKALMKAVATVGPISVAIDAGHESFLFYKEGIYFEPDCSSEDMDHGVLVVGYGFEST", "T2 sequence (P07711 292-333 limits assumed)": "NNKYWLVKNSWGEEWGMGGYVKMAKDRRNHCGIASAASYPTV", "assay": "CatL inhibition constants / Km, fluorogenic substrate Z-Phe-Arg-AMC", "format": "biochemical"}, "HT-29 cells": {"test_system": "HT-29 cells", "assay": "SDS-PAGE autoradiography of intracellular adducts in cell lysate", "format": "cell-based, human", "details": "E-64 10 μM or N1 20 μM", "outline": "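HT-29 cells (1 × 10^6/well) incubated 4 h at 37 °C with radioconjugate (20 μCi, 0.74 MBq, in 1 mL medium), ± E-64 (10 μM as added) or N1 (20 μM as added). Cells PBS-washed and given fresh medium. At chosen times, pooled from 3 wells, trypsinized and lysed in RIPA plus protease inhibitor (15 min on ice). Cleared lysate heated in SDS sample buffer (85 °C, 2 min) and run on 16% Tris-glycine gel (110 V, 90 min).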"}, "human CatB": {"molecular_target": "human CatB (Homo sapiens, UniProt P07858)", "assay": "SDS-PAGE autoradiography of adduct formation with purified CatB", "format": "biochemical", "details": "E-64 10 μM or N1 20 μM"}, "human CatL": {"molecular_target": "human CatL (Homo sapiens, UniProt P07711)", "sequence (P07711 114-288 limits assumed)": "as the sequence (P07711 114-288 limits assumed) above", "sequence (P07711 292-333 limits assumed)": "as the sequence (P07711 292-333 limits assumed) above", "assay": "SDS-PAGE autoradiography of adduct formation with purified CatL", "format": "biochemical", "details": "E-64 10 μM or N1 20 μM"}, "[3]": {"molecular_target": "T1, Cathepsin B (CatB, human liver)", "details": "read-out: Michaelis-Menten constant (Km), reported value; cited from earlier work"}, "[4]": {"molecular_target": "T2, Cathepsin L (Cat L, human liver)", "details": "read-out: Michaelis-Menten constant (Km), literature value; CatL; cited from earlier work"}}, "note": "Read-outs that look alike come from different tables or passages of the source. Peptide text beside a SMILES is read from it. * marks the point of attachment. AMC = Cc1cc(=O)oc2cc(N*)ccc12; Cbz = O=C(OCc1ccccc1)*"}
{"compound": "3-(((S)-1-(((S)-1-((2-azidoethyl)amino)-5-guanidino-1-oxopentan-2-yl)amino)-4-methyl-1-oxopentan-2-yl)carbamoyl)oxirane-2-carboxylic acid [1a]", "values": [{"measurement": "second order rate constant ki/Ki", "setting": "[1]; CatB", "value": "130000 ± 1900", "unit": "M⁻¹ s⁻¹"}, {"measurement": "second order rate constant ki/Ki", "setting": "[2]; CatL", "value": "16000 ± 1300", "unit": "M⁻¹ s⁻¹"}]}
{"compound": "CC(C)C[C@H](NC(=O)CCC(=O)O)C(=O)N[C@@H](CCCNC(=N)N)C(=O)NCCN=[N+]=[N-]", "note": "[1b, 4-(((S)-1-(((S)-1-((2-azidoethyl)amino)-5-guanidino-1-oxopentan-2-yl)amino)-4-methyl-1-oxopentan-2-yl)amino)-4-oxobutanoic acid]", "values": [{"measurement": "inhibition of CatB", "setting": "[1]; over the test concentration ranges", "value": "No inhibition"}]}
{"compound": "CC(C)C[C@H](NC(=O)[C@H]1O[C@@H]1C(=O)O)C(=O)NCCCCN=C(N)N", "note": "[E-64]", "values": [{"measurement": "effect of co-incubated agent on ^177Lu-NE1a intracellular adduct formation", "setting": "HT-29 cells", "value": "unaffected"}, {"measurement": "effect of co-incubated agent on ^177Lu-NE1a adduct formation with CatB", "setting": "human CatB", "value": "prevented adduct formation"}, {"measurement": "effect of co-incubated agent on ^177Lu-NE1a adduct formation with CatL", "setting": "human CatL", "value": "prevented adduct formation"}]}
{"compound": "Cc1cc(=O)oc2cc(NC(=O)[C@H](CCCN=C(N)N)NC(=O)[C@H](CCCN=C(N)N)NC(=O)OCc3ccccc3)ccc12", "note": "[Z-Arg-Arg-AMC] (Cbz-Arg-Arg-{AMC})", "values": [{"measurement": "Km", "setting": "[3]", "value": "390 ± 20", "unit": "µM"}, {"measurement": "Km", "setting": "[1]; read-out: Michaelis-Menten constant (Km), CatB substrate", "value": "189 ± 2", "unit": "µM"}]}
{"compound": "Cc1cc(=O)oc2cc(NC(=O)C(CCCN=C(N)N)NC(=O)C(Cc3ccccc3)NC(=O)OCc3ccccc3)ccc12", "note": "(stereo not drawn) [Z-Phe-Arg-AMC] (Cbz-Phe-Arg-{AMC}; configuration not given here)", "values": [{"measurement": "Km", "setting": "[4]", "value": "21.5 ± 3.2", "unit": "µM"}, {"measurement": "Km", "setting": "[2]; read-out: Michaelis-Menten constant (Km), CatL substrate", "value": "36 ± 3", "unit": "µM"}]}
